In ChEMBL document CHEMBL3108706, “Design, synthesis, and biological activity of novel dicoumarol glucagon-like peptide 1 conjugates” (J Med Chem, 2013):
Activity calls are given as the source filed them. The calls are words filed in the database; no cut-off is given here.

Tests used:
Mus musculus [1] = assay: Hypoglycemic activity in C57BL/6J-m+/+Leprdb (db/db) mouse assessed as time required to reduce plasma glucose level below 8.35 mM at 150 nmol/kg, ip administered for 0.5 hrs; format: functional
Summary of the method: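 Non-fasted male db/db mice (7 weeks, free access to food and water) got a single ip injection (25 or 150 nmol/kg) or saline. Glucose AUC0−48h and the time for glucose to return below 8.35 mM were derived. Mean ± SD, n = 6.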

Rattus norvegicus [2] = assay: Antidiabetic activity in Sprague-Dawley rat assessed as reduction of plasma glucose level at 25 nmol/kg, ip administered 0.5 hrs prior to glucose challenge by OGTT (reference value: 13.32 +/- 1.84 mM); format: functional
Mus musculus [3] = assay: Hypoglycemic activity in C57BL/6J-m+/+Leprdb (db/db) mouse assessed as time required to reduce plasma glucose level below 8.35 mM at 25 nmol/kg, ip administered for 0.5 hrs; format: functional
Summary of the method: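 Non-fasted male db/db mice (7 weeks, free access to food and water) got a single ip injection (25 or 150 nmol/kg) or saline. Mean ± SD, n = 6.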

Rattus norvegicus [4] = assay: Anticoagulant activity in Sprague-Dawley rat assessed as thombin time at 25 nmol/kg, iv administered for 6 days measured on day 7 by coagulometric analysis (reference value: 19.38 +/- 0.72 secs); format: functional
Rattus norvegicus [5] = assay: Anticoagulant activity in Sprague-Dawley rat assessed as activated […] time at 25 nmol/kg, iv administered for 6 days measured on day 7 by coagulometric analysis (reference value: 26.5 +/- 0.81 secs); format: functional
Rattus norvegicus [6] = assay: Anticoagulant activity in Sprague-Dawley rat assessed as thombin time at 150 nmol/kg, iv administered for 6 days measured on day 7 by coagulometric analysis (reference value: 19.38 +/- 0.72 secs); format: functional
[7] = Tmax in Sprague-Dawley rat at 15 nmol/kg, sc by LC-MS/MS analysis; format: ADME, organism-based; conditions: in vivo
[8] = Cmax in Sprague-Dawley rat at 15 nmol/kg, sc by LC-MS/MS analysis; format: ADME, organism-based; design: dose 15 nmol/kg, route subcutaneous; conditions: in vivo
[9] = Elimination half life in Sprague-Dawley rat at 15 nmol/kg, sc by LC-MS/MS analysis; format: ADME, organism-based; conditions: in vivo, read-out: beta t1/2 (converted)
Rattus norvegicus [10] = assay: Antidiabetic activity in Sprague-Dawley rat assessed as increase of plasma insulin level at 25 nmol/kg, ip administered 0.5 hrs prior to glucose challenge measured at 45 mins by ELISA; format: functional
Mus musculus [11] = assay: Hypoglycemic activity in C57BL/6J-m+/+Leprdb (db/db) mouse assessed as reduction of plasma glucose level at 25 nmol/kg, ip administered 0.5 hrs prior to glucose challenge measured at 21.5 to 24 hrs by IPGTT; format: functional, organism-based
[12] = Half life in Sprague-Dawley rat plasma at 1000 ng/mL by LC-MS/MS analysis; format: ADME, cell-free
[13] = Mean residence time in Sprague-Dawley rat at 15 nmol/kg, sc by LC-MS/MS analysis; format: ADME, organism-based; conditions: in vivo
Mus musculus [14] = assay: Hypoglycemic activity in C57BL/6J-m+/+Leprdb (db/db) mouse assessed as reduction of plasma glucose level at 25 nmol/kg, ip administered 0.5 hrs prior to glucose challenge measured up to 17 hrs by IPGTT (reference value: >30 mM); format: functional
Rattus norvegicus [15] = assay: Antidiabetic activity in Sprague-Dawley rat assessed as increase of plasma insulin level at 25 nmol/kg, ip administered 0.5 hrs prior to glucose challenge measured at 15 mins by ELISA; format: functional
[16] = molecular target: Glucagon-like peptide 1 receptor (Homo sapiens, UniProt P43220); assay: Activation of human GLP-1 receptor overexpressed in HEK293 cells assessed as cAMP accumulation after 20 mins by HTRF assay; format: functional, cell-based
Mus musculus [17] = assay: Hypoglycemic activity in C57BL/6J-m+/+Leprdb (db/db) mouse assessed as reduction of plasma glucose level at 25 nmol/kg, ip administered 0.5 hrs prior to glucose challenge measured at 21.5 hrs by IPGTT (reference value: >30 mM); format: functional
Rattus norvegicus [18] = assay: Antidiabetic activity in Sprague-Dawley rat assessed as reduction of plasma glucose level at 25 nmol/kg, ip administered 0.5 hrs prior to glucose challenge measured at 15 to 60 mins by OGTT; format: functional, organism-based
Rattus norvegicus [19] = assay: Anticoagulant activity in Sprague-Dawley rat assessed as prothombin time at 25 nmol/kg, iv administered for 6 days measured on day 7 by coagulometric analysis (reference value: 13.5 +/- 0.32 secs); format: functional
Rattus norvegicus [20] = assay: Anticoagulant activity in Sprague-Dawley rat assessed as prothombin time at 150 nmol/kg, iv administered for 6 days measured on day 7 by coagulometric analysis (reference value: 13.5 +/- 0.32 secs); format: functional
Mus musculus [21] = assay: Hypoglycemic activity in C57BL/6J-m+/+Leprdb (db/db) mouse assessed as reduction of plasma glucose level at 25 nmol/kg, ip administered 0.5 hrs prior to glucose challenge measured after 18 to 21 hrs by IPGTT (reference value: >30 mM); format: functional
Rattus norvegicus [22] = assay: Anticoagulant activity in Sprague-Dawley rat assessed as activated […] time at 150 nmol/kg, iv administered for 6 days measured on day 7 by coagulometric analysis (reference value: 26.5 +/- 0.81 secs); format: functional
Rattus norvegicus [23] = assay: Antidiabetic activity in Sprague-Dawley rat assessed as increase of plasma insulin level at 25 nmol/kg, ip administered 0.5 hrs prior to glucose challenge measured for 120 mins by ELISA; format: functional, organism-based
Summary of the method: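 SD rats (200−250 g, n = 6/group) were fasted 12 h and given compound ip (25 nmol/kg) or saline 0.5 h before oral glucose (10 g/kg). Tail-vein blood glucose was read with a meter at −30, 0, 15, 30, 45, 60, 90, 120 and 180 min. Insulin was measured by rat insulin ELISA. Mean ± SD.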

Rattus norvegicus [24] = assay: AUC (0 to infinity) in Sprague-Dawley rat at 15 nmol/kg, sc by LC-MS/MS analysis; format: ADME, organism-based, Plasma; design: dose 15 nmol/kg, route subcutaneous, time infinity; conditions: in vivo
albumin = albumin (Homo sapiens, UniProt P02768); assay: Binding affinity to human serum albumin at 100 ug/mL after 3 hrs relative to control; format: ADME; conditions: read-out: PB (converted)
Summary of the method: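 Peptide at 100 μg/mL in PBS (50 μL) was incubated with HSA-conjugated Sepharose resin for 3 h at 25 °C, then centrifuged (1000 rpm, 10 min). Unbound peptide in the supernatant was quantified by micro BCA assay. Nonspecific adsorption was corrected with NHS-inactivated, albumin-free resin.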

Sequence of Glucagon-like peptide 1 receptor (P43220 whole entry): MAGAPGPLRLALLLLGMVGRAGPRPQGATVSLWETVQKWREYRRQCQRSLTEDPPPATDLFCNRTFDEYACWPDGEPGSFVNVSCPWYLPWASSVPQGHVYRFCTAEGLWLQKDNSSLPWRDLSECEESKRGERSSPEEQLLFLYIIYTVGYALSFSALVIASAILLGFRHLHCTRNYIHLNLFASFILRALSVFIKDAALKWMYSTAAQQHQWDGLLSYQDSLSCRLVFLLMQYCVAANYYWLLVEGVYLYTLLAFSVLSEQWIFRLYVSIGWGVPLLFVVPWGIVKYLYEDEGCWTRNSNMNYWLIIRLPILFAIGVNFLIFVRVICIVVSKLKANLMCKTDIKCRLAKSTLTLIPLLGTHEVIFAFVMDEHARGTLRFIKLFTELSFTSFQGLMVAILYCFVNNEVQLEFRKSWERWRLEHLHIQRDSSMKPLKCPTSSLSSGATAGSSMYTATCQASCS
Sequence of albumin (P02768 whole entry): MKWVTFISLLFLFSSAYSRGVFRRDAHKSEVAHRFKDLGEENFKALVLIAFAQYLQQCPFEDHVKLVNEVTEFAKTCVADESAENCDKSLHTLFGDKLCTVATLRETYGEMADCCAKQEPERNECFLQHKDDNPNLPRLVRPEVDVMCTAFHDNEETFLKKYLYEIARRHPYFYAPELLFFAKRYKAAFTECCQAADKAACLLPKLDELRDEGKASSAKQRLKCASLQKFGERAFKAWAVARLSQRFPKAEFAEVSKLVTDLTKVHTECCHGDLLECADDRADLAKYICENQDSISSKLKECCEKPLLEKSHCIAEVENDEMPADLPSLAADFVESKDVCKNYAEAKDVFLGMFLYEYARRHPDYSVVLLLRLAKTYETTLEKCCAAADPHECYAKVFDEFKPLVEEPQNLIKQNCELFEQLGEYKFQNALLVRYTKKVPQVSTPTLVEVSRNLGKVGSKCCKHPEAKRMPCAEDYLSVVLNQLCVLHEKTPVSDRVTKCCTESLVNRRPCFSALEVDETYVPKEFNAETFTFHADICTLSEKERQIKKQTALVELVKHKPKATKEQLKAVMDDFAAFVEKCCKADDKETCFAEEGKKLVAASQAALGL

| Structure (SMILES) | Activity (Rattus norvegicus [2]) [mM] | Time (Mus musculus [3]) [h] | Tmax [7] [h] | Cmax [8] [ng/mL] | half-life [9] [min] | Activity (Rattus norvegicus [10]) [pM] | half-life at 1000 ng/mL [12] [min] | MRT [13] [h] | Activity (Rattus norvegicus [15]) [pM] | EC50 [16] [pM] | Activity (Rattus norvegicus [18]) | Activity (Rattus norvegicus [23]) | AUC (Rattus norvegicus [24]) [ng·h/mL] | fraction unbound at 3 h, 100 ug/mL (albumin) | also measured |
| --- | --- | --- | --- | --- | --- | --- | --- | --- | --- | --- | --- | --- | --- | --- | --- |
| CC[C@H](C)[C@H](NC(=O)[C@H](Cc1ccccc1)NC(=O)[C@H](CCC(=O)O)NC(=O)[C@H](CCCCN)NC(=O)[C@H](C)NC(=O)[C@H](C)NC(=O)[C@H](CCC(N)=O)NC(=O)CNC(=O)[C@H](CCC(=O)O)NC(=O)[C@H](CC(C)C)NC(=O)[C@H](Cc1ccc(O)cc1)NC(=O)[C@H](CO)NC(=O)[C@H](CO)NC(=O)[C@@H](NC(=O)[C@H](CC(=O)O)NC(=O)[C@H](CO)NC(=O)[C@@H](NC(=O)[C@H](Cc1ccccc1)NC(=O)[C@@H](NC(=O)CNC(=O)[C@H](CCC(=O)O)NC(=O)CNC(=O)[C@@H](N)Cc1cnc[nH]1)[C@@H](C)O)[C@@H](C)O)C(C)C)C(=O)N[C@@H](C)C(=O)N[C@@H](Cc1c[nH]c2ccccc12)C(=O)N[C@@H](CC(C)C)C(=O)N[C@H](C(=O)N[C@@H](CCCCN)C(=O)NCC(=O)N[C@@H](CCCNC(=N)N)C(=O)N[C@@H](CSC1CC(=O)N(CCCCCCCCCCCC(=O)Nc2ccc(C(c3c(O)c4ccccc4oc3=O)c3c(O)c4ccccc4oc3=O)cc2)C1=O)C(N)=O)C(C)C (some centres undefined) | 7.8 | 22.5 | 1.3 | 907 | 1130 | 524.26 | 3350 | 29.8 | 1052.22 | 24.2 | Active | Active | 36800 | 0.06 | Time (Mus musculus [1]): 30.4 h; TT (Rattus norvegicus [4]): 19.4 s; APTT (Rattus norvegicus [5]): 26.76 s; TT (Rattus norvegicus [6]): 19.8 s; Activity (Mus musculus [11]): Active; Activity (Mus musculus [14]): <12 mM; Activity (Mus musculus [17]): 16.25 mM; PT (Rattus norvegicus [19]): 13.39 s; PT (Rattus norvegicus [20]): 13.53 s; Activity (Mus musculus [21]): <16 mM; APTT (Rattus norvegicus [22]): 26.48 s |
| CC[C@H](C)[C@H](NC(=O)[C@H](Cc1ccccc1)NC(=O)[C@H](CCC(=O)O)NC(=O)[C@H](CCCCN)NC(=O)[C@H](C)NC(=O)[C@H](C)NC(=O)[C@H](CCC(N)=O)NC(=O)CNC(=O)[C@H](CCC(=O)O)NC(=O)[C@H](CC(C)C)NC(=O)[C@H](Cc1ccc(O)cc1)NC(=O)[C@H](CO)NC(=O)[C@H](CO)NC(=O)[C@@H](NC(=O)[C@H](CC(=O)O)NC(=O)[C@H](CO)NC(=O)[C@@H](NC(=O)[C@H](Cc1ccccc1)NC(=O)[C@@H](NC(=O)CNC(=O)[C@H](CCC(=O)O)NC(=O)CNC(=O)[C@@H](N)Cc1cnc[nH]1)[C@@H](C)O)[C@@H](C)O)C(C)C)C(=O)N[C@@H](C)C(=O)N[C@@H](Cc1c[nH]c2ccccc12)C(=O)N[C@@H](CC(C)C)C(=O)N[C@H](C(=O)N[C@@H](CSC1CC(=O)N(CCC(=O)Nc2ccc(C(c3c(O)c4ccccc4oc3=O)c3c(O)c4ccccc4oc3=O)cc2)C1=O)C(=O)NCC(=O)N[C@@H](CCCNC(=N)N)C(N)=O)C(C)C (some centres undefined) | – | – | – | – | – | – | 1160 | – | – | 6.5 | – | – | – | 0.273 | – |
| CC[C@H](C)[C@H](NC(=O)[C@H](Cc1ccccc1)NC(=O)[C@H](CCC(=O)O)NC(=O)[C@H](CCCCN)NC(=O)[C@H](C)NC(=O)[C@H](C)NC(=O)[C@H](CCC(N)=O)NC(=O)CNC(=O)[C@H](CCC(=O)O)NC(=O)[C@H](CC(C)C)NC(=O)[C@H](Cc1ccc(O)cc1)NC(=O)[C@H](CO)NC(=O)[C@H](CS)NC(=O)[C@@H](NC(=O)[C@H](CC(=O)O)NC(=O)[C@H](CO)NC(=O)[C@@H](NC(=O)[C@H](Cc1ccccc1)NC(=O)[C@@H](NC(=O)CNC(=O)[C@H](CCC(=O)O)NC(=O)CNC(=O)[C@@H](N)Cc1cnc[nH]1)[C@@H](C)O)[C@@H](C)O)C(C)C)C(=O)N[C@@H](C)C(=O)N[C@@H](Cc1c[nH]c2ccccc12)C(=O)N[C@@H](CC(C)C)C(=O)N[C@H](C(=O)N[C@@H](CCCCN)C(=O)NCC(=O)N[C@@H](CCCNC(=N)N)C(N)=O)C(C)C | – | – | – | – | – | – | 66 | – | – | 6.4 | – | – | – | 0.922 | – |
| CCCCCCCCCCCCCCCC(=O)N[C@@H](CCC(=O)NCCCC[C@H](NC(=O)[C@H](C)NC(=O)[C@H](C)NC(=O)[C@H](CCC(N)=O)NC(=O)CNC(=O)[C@H](CCC(=O)O)NC(=O)[C@H](CC(C)C)NC(=O)[C@H](Cc1ccc(O)cc1)NC(=O)[C@H](CO)NC(=O)[C@H](CO)NC(=O)[C@@H](NC(=O)[C@H](CC(=O)O)NC(=O)[C@H](CO)NC(=O)[C@@H](NC(=O)[C@H](Cc1ccccc1)NC(=O)[C@@H](NC(=O)CNC(=O)[C@H](CCC(=O)O)NC(=O)[C@H](C)NC(=O)[C@@H](N)Cc1cnc[nH]1)[C@@H](C)O)[C@@H](C)O)C(C)C)C(=O)N[C@@H](CCC(=O)O)C(=O)N[C@@H](Cc1ccccc1)C(=O)N[C@H](C(=O)N[C@@H](C)C(=O)N[C@@H](Cc1c[nH]c2ccccc12)C(=O)N[C@@H](CC(C)C)C(=O)N[C@H](C(=O)N[C@@H](CCCNC(=N)N)C(=O)NCC(=O)N[C@@H](CCCNC(=N)N)C(=O)NCC(=O)O)C(C)C)[C@@H](C)CC)C(=O)O [LIRAGLUTIDE] | 8.3 | 19 | 1.51 | 902 | 752 | 425.34 | 1030 | 18.3 | 992.08 | – | Active | Active | 18100 | 0.087 | – |
